What was measured:
OVCAR-3 = assay: Cytotoxicity against human OVCAR3 cells after 24 hrs by SRB assay; assay type: functional; conditions: OVCAR-3, 24 h
Method in brief: (§1)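 NCI 60-line screen. Cells in RPMI 1640 with 5% FBS and 2 mM L-glutamine, seeded at 5,000–40,000 cells/well by doubling time, then incubated 24 h at 37 °C, 5% CO2 before dosing. Time-zero plates fixed with TCA at drug addition. DMSO stocks diluted in medium with gentamicin to five concentrations, […]. Protein read by SRB staining. GI50, TGI and LC50 derived relative to control and time-zero.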

LOX IMVI [1] = assay: (§2) Cytotoxicity against human LOXIMVI cells after 24 hrs by SRB assay; assay type: functional; method in brief: as §1
MDA-MB-231 [2] = assay: (§3) Cytotoxicity against human MDA-MB-231 cells after 24 hrs by SRB assay; assay type: cell-based; conditions: mda-mb-231, 24 h
Method in brief: (§4)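 NCI 60-cell screen. Cells grown in RPMI 1640 with 5% FBS and 2 mM L-glutamine, seeded at 5,000–40,000 cells/well, preincubated 24 h at 37 °C in 5% CO2. Drug stock in DMSO, diluted in medium with gentamicin; five final concentrations, 100, 10, 1.0, 0.1 and […]. Time-zero plates were TCA-fixed. Protein read by SRB staining; GI50, TGI and LC50 taken relative to time-zero.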

CAKI-1 = assay: Cytotoxicity against human CAKI-1 cells after 24 hrs by SRB assay; assay type: cell-based; conditions: caki-1, 24 h; method in brief: as §4
HL-60 = assay: Cytotoxicity against human HL60 cells after 24 hrs by SRB assay; assay type: cell-based; conditions: hl-60, 24 h; method in brief: as §4
HOP-62 = assay: Cytotoxicity against human HOP62 cells after 24 hrs by SRB assay; assay type: functional; conditions: HOP-62, 24 h; method in brief: as §1
MOLT-4 [3] = assay: (§5) Cytotoxicity against human MOLT4 cells after 24 hrs by SRB assay; assay type: functional; conditions: MOLT-4, 24 h; method in brief: as §1
[4] = (§6) Cytotoxicity against human Hs 578T cells after 24 hrs by SRB assay; assay type: cell-based; method in brief: as §4
MDA-MB-435 = assay: Cytotoxicity against human MDA-MB-435 cells after 24 hrs by SRB assay; assay type: functional; conditions: MDA-MB-435, 24 h; method in brief: as §1
HCT-116 = assay: Cytotoxicity against human HCT116 cells after 24 hrs by SRB assay; assay type: cell-based; conditions: hct-116, 24 h; method in brief: as §4
SNB-75 = assay: Cytotoxicity against human SNB75 cells after 24 hrs by SRB assay; assay type: cell-based; conditions: snb-75, 24 h
Method in brief: (§7)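 NCI 60-cell-line screen: cells grown in RPMI 1640 with 5% FBS and 2 mM L-glutamine, seeded at 5,000–40,000 cells/well by doubling time, and preincubated 24 h at 37 °C in 5% CO2. Time-zero plates were TCA-fixed. DMSO stocks were diluted in medium with gentamicin to five concentrations (100, 10, 1.0, 0.1, […]). Protein was read by SRB, and GI50, TGI and LC50 were derived against time-zero.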

OVCAR-5 = assay: Cytotoxicity against human OVCAR5 cells after 24 hrs by SRB assay; assay type: cell-based; conditions: ovcar-5, 24 h; method in brief: as §4
EKVX [5] = assay: (§8) Cytotoxicity against human EKVX cells after 24 hrs by SRB assay; assay type: cell-based; method in brief: as §4
[6] = as §6; assay type: functional; method in brief: as §1
RXF 393 = assay: Cytotoxicity against human RXF393 cells after 24 hrs by SRB assay; assay type: cell-based; conditions: rxf 393, 24 h; method in brief: as §4
LOX IMVI [7] = assay: as §2; assay type: cell-based; method in brief: as §4
NCI/ADR-RES [8] = assay: (§9) Cytotoxicity against human NCI/ADR-RES cells after 24 hrs by SRB assay; assay type: cell-based; method in brief: as §4
MOLT-4 [9] = assay: as §5; assay type: cell-based; conditions: molt-4, 24 h; method in brief: as §4
SN12C = assay: Cytotoxicity against human SN12C cells after 24 hrs by SRB assay; assay type: cell-based; method in brief: as §7
OVCAR-8 [10] = assay: (§10) Cytotoxicity against human OVCAR8 cells after 24 hrs by SRB assay; assay type: cell-based; conditions: ovcar-8, 24 h; method in brief: as §4
UACC-62 [11] = assay: (§11) Cytotoxicity against human UACC62 cells after 24 hrs by SRB assay; assay type: functional; conditions: UACC-62, 24 h
Method in brief: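 NCI 60-cell screen. Cells are grown in RPMI 1640 with 5% FBS and 2 mM L-glutamine and seeded at 5,000–40,000 cells/well according to doubling time. They are preincubated 24 h at 37 °C in 5% CO2, and Tz plates are TCA-fixed at drug addition. Drug stock is in DMSO, diluted in medium with gentamicin, and tested at five concentrations (100, 10, 1.0, 0.1, […]). Protein is read by SRB staining. GI50, TGI and LC50 are derived relative to time-zero and control wells.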

DU-145 = assay: Cytotoxicity against human DU145 cells after 24 hrs by SRB assay; assay type: functional; conditions: DU-145, 24 h; method in brief: as §1
UACC-62 [12] = assay: as §11; assay type: cell-based; conditions: uacc-62, 24 h; method in brief: as §7
EKVX [13] = assay: as §8; assay type: functional; method in brief: as §1
SW-620 = assay: Cytotoxicity against human SW620 cells after 24 hrs by SRB assay; assay type: cell-based; conditions: sw-620, 24 h; method in brief: as §7
TK-10 = assay: Cytotoxicity against human TK10 cells after 24 hrs by SRB assay; assay type: cell-based; conditions: tk-10, 24 h; method in brief: as §7
MDA-MB-231 [14] = assay: as §3; assay type: functional; conditions: MDA-MB-231, 24 h; method in brief: as §1
HOP-92 = assay: Cytotoxicity against human HOP92 cells after 24 hrs by SRB assay; assay type: cell-based; conditions: hop-92, 24 h; method in brief: as §4
NCI-H460 = assay: Cytotoxicity against human NCI-H460 cells after 24 hrs by SRB assay; assay type: cell-based; conditions: nci-h460, 24 h; method in brief: as §4
COLO 205 = assay: Cytotoxicity against human COLO205 cells after 24 hrs by SRB assay; assay type: functional; conditions: COLO 205, 24 h; method in brief: as §1
ACHN = assay: Cytotoxicity against human ACHN cells after 24 hrs by SRB assay; assay type: cell-based; method in brief: as §4
OVCAR-8 [15] = assay: as §10; assay type: functional; conditions: OVCAR-8, 24 h; method in brief: as §1
BT-549 = assay: Cytotoxicity against human BT549 cells after 24 hrs by SRB assay; assay type: cell-based; conditions: bt-549, 24 h; method in brief: as §4
SK-MEL-5 = assay: Cytotoxicity against human SK-MEL-5 cells after 24 hrs by SRB assay; assay type: functional; conditions: SK-MEL-5, 24 h; method in brief: as §1
MCF7 = assay: Cytotoxicity against human MCF7 cells after 24 hrs by SRB assay; assay type: functional; conditions: MCF7, 24 h; method in brief: as §1
SF-539 = assay: Cytotoxicity against human SF539 cells after 24 hrs by SRB assay; assay type: functional; conditions: SF-539, 24 h; method in brief: as §1
NCI-H226 = assay: Cytotoxicity against human NCI-H226 cells after 24 hrs by SRB assay; assay type: functional; conditions: NCI-H226, 24 h; method in brief: as §1
NCI/ADR-RES [16] = assay: as §9; assay type: functional; method in brief: as §1

`O=C(/C=C/c1cc2ccccc2[nH]c1=O)c1ccc(O)cc1` gave a GI50 (OVCAR-3) of 3.22 µM, a TGI (OVCAR-3) of 11.8 µM and a GI50 (LOX IMVI [1]) of 2.47 µM. For the same compound, the TGI (LOX IMVI [1]) was 12.7 µM, the LC50 (MDA-MB-231 [2]) was greater than 100 µM and the LC50 (CAKI-1) was greater than 100 µM. For the same compound, the LC50 (HL-60) was greater than 100 µM, the GI50 (HOP-62) was 2.62 µM and the TGI (HOP-62) was 8.17 µM. It also gave a GI50 (MOLT-4 [3]) of 3.04 µM, a TGI (MOLT-4 [3]) of 9.91 µM and an LC50 [4] greater than 100 µM. For the same compound, the GI50 (MDA-MB-435) was 2.94 µM, the TGI (MDA-MB-435) was 16.8 µM and the LC50 (HCT-116) was 9.91 µM. The LC50 (SNB-75) was 55 µM, the LC50 (OVCAR-5) was 44.4 µM and the LC50 (EKVX [5]) was 55.2 µM. For the same compound, the GI50 [6] was 6.15 µM, the TGI [6] was greater than 100 µM and the LC50 (RXF 393) was 6.33 µM. For the same compound, the LC50 (LOX IMVI [7]) was greater than 100 µM, the LC50 (NCI/ADR-RES [8]) was greater than 100 µM and the LC50 (MOLT-4 [9]) was greater than 100 µM. The LC50 (SN12C) was greater than 100 µM, the LC50 (OVCAR-8 [10]) was greater than 100 µM and the GI50 (UACC-62 [11]) was 2.88 µM. The TGI (UACC-62 [11]) was 8.73 µM, the GI50 (DU-145) was 4.02 µM and the TGI (DU-145) was 14.3 µM. The LC50 (UACC-62 [12]) was 39.6 µM, the GI50 (EKVX [13]) was 13.4 µM and the TGI (EKVX [13]) was 27.2 µM. For the same compound, the LC50 (SW-620) was greater than 100 µM, the LC50 (TK-10) was 34.6 µM and the GI50 (MDA-MB-231 [14]) was 2.31 µM. For the same compound, the TGI (MDA-MB-231 [14]) was 15 µM, the LC50 (HOP-92) was greater than 100 µM and the LC50 (NCI-H460) was greater than 100 µM. It also gave a GI50 (COLO 205) of 4.05 µM, a TGI (COLO 205) of 19.7 µM and an LC50 (ACHN) of 34 µM. It also gave a GI50 (OVCAR-8 [15]) of 3.23 µM, a TGI (OVCAR-8 [15]) of 21.1 µM and an LC50 (BT-549) greater than 100 µM. The GI50 (SK-MEL-5) was 3.98 µM, the TGI (SK-MEL-5) was 13.3 µM and the GI50 (MCF7) was 3.49 µM. The TGI (MCF7) was 16.8 µM, the GI50 (SF-539) was 2.55 µM and the TGI (SF-539) was 8.64 µM. It also gave a GI50 (NCI-H226) of 3.29 µM, a TGI (NCI-H226) of 10.9 µM and a GI50 (NCI/ADR-RES [16]) of 2.9 µM. It also gave a TGI (NCI/ADR-RES [16]) greater than 100 µM.
